Source: PubChem (several laboratories)
Runt-SMMHC FRET = inhibitors of RUNX1 Runt–CBFb-SMMHC binding, primary screen, biochemical, FRET, Cerulean-Runt, Venus-CBFb-SMMHC, uHTS | Runt-related transcription factor 1 (Homo sapiens) + Core-binding factor subunit beta … | Cerulean-Runt/Venus-CBFb-SMMHC FRET ratio 530/480, 1 h | inhibition, % at 20 µM | hit rate 0.74% among 220,000;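 active means mean inhibition across duplicate retests at 20 µM reaching about 50%, limit read from the data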;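 further: inhibitors lower the FRET ratio by blocking Runt binding to CBFb-SMMHC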
Target sequence (Q01196 whole entry, looked up): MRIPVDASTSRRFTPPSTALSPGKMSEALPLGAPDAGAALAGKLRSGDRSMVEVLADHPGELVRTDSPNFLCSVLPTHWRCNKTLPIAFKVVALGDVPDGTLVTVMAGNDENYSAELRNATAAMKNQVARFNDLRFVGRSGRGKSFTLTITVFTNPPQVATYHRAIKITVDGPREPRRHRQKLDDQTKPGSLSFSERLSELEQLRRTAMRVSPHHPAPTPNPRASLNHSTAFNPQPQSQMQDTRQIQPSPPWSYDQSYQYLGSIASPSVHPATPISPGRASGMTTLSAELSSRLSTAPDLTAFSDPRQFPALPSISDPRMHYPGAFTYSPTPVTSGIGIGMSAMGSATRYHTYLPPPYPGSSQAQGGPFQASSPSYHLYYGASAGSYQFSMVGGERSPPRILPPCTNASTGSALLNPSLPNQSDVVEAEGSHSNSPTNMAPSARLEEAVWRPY
Target sequence (Q13951 whole entry, looked up): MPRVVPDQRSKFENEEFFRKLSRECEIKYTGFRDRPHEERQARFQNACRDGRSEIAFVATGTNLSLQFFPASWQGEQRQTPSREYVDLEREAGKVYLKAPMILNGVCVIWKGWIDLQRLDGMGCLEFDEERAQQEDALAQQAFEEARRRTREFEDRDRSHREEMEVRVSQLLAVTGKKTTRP
eIF4E 4G PPI = eIF4E–eIF4G protein interaction inhibitors, primary screen, biochemical, uHTS, TR-FRET, eIF4GI fragment | Eukaryotic translation initiation factor 4E (Mus musculus) + Eukaryotic translation … | TR-FRET eIF4E-eIF4GI(517-606) binding, 2 h | inhibition, % at 21.7 µM | hit rate 0.37% among 220,000;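 active means inhibition above about 30%, limit read from the data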
RanGTP-Imp inh = inhibitors of RanGTP-importin-beta interaction, primary screen, biochemical, FRET, CFP-Ran, YFP-importin-beta, homogeneous. Ran GTPase (GTP-bound) - importin-beta complex. cell-free CFP-Ran/YFP-importin-beta FRET ratio. inhibition, % (test concentration not listed). hit rate 1.1% among 300,000. AID 2216, 2009;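 active means more than half of the replicate wells show a fall in the fluorescence ratio signal beyond about 16%, limit read from the data, passing the limit was not always enough; inconclusive means exactly half of the replicate wells pass the set limit; inactive means fewer than half of replicates pass the limit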
Runt-CBFb FRET = inhibitors of RUNX1 Runt–CBFb binding, primary screen, biochemical, FRET, Cerulean-Runt, Venus-CBFb, uHTS. inhibition, % at 20 µM. Cerulean-Runt/Venus-CBFb FRET ratio 530/480, 1 h. hit rate 0.46% among 220,000;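 active means inhibition over about 50% at 20 µM in the single-dose screen, limit read from the data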
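Measured by: fluorescence energy transfer, 422 nm excitation, 530/480 nm emission; test system: Cerulean-tagged RUNX1 Runt domain (FRET donor) fusion protein; buffer or medium: Tris pH 7.5 buffer with BSA; compound: one dose, 20 µM compound, 1% DMSO; times: two 1 h room-temperature incubations shielded from light; benchmarks: unlabeled CBFb 5 µM, positive control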
PERK inh = block of dimerizer-induced PERK translation repression, primary screen, PERK inhibitor project, CHO PERK-DD cells, SEAP luminescence, HTS | inhibition, % at 5.6 µM | Eukaryotic translation initiation factor 2-alpha kinase 3 (Homo sapiens), Q9NZJ5 | CHO PERK-DD fusion, SEAP luminescence translation reporter | hit rate 0.17% among 220,000;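 active means inhibition above the mean inhibition of all tested compounds plus 3 SD, set separately per screening campaign, cut at about 2.9% in these data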;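 further: PERK kinase domain activated by AP20187 dimerizer at 100 nM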
Hck-Nef inh = inhibitors of Nef-activated human Hck kinase, primary screen, biochemical, Z-Lyte FRET, 384-well, Hck-YEEI | Recombinant Hck-YEEI plus Nef, Z-Lyte FRET kinase assay | inhibition, % at 20 µM | hit rate 0.68% among 220,000;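 active means Hck-Nef kinase inhibition above about 50%, limit read from the data; inactive means inhibition below that limit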
A number is an active result; i = inactive; ? = inconclusive; nt = no result shown; [ ] = dose if it differs, or a comment. Most compounds without a hit are left out; they make up all but 2.2% or so of the library.

SMILES	Runt-SMMHC FRET	eIF4E 4G PPI	RanGTP-Imp inh	Runt-CBFb FRET	PERK inh	Hck-Nef inh
Cc1cc(N2CCN(C3CCCC3)CC2)n2c(nc3ccccc32)c1C#N	53	i	i	i	i	i
O=C(O)CCCC(=O)NNc1nc(-c2ccccc2)c2cc(Cl)ccc2n1	nt	nt	i	nt	nt	nt
O=C(Nc1nccs1)c1cc(-c2ccco2)nc2ccccc12	i	36[fluorescence artefact?]	i	i	i	i
NC(=O)c1ccc(Oc2cccc3cccnc23)c([N+](=O)[O-])c1	84.6	i	i	i	i	i
COc1ccc(OC)c(NC(=O)Cn2c(C)nc3ccccc3c2=O)c1	i	i	i	i	i	i
CC(C)(C)c1cc(C(=O)NCCN2CCCC2)cc(C(C)(C)C)c1	i	i	i	i	i	i
COc1ccc2cc3c(N)nn(C(=O)c4cccc(F)c4)c3nc2c1	i	74.7	?	i	i	i
COC(c1ccccc1)c1nnc(CCC(=O)NCc2cccc(-n3cccn3)c2)o1 (stereo not drawn)	i	i	?	i	i	i
Cc1ccnc(NC(=O)c2cc(-n3cnnc3)ccc2Cl)c1	i	i	i	i	i	i
CSCCC(NC(=O)c1cccc(C)c1)C(=O)O (stereo not drawn)	i	i	i	i	i	i
O=C1N(Cc2cccc(Cl)c2)C[C@@H]2C[C@@H](c3cccn3-c3cccnc3)N3CCC[C@@]123	i	i	i	i	i	i
CC1(C(=O)NNC(=O)c2ccc(=O)oc2)CC1Br (stereo not drawn)	84	i	i	i	i	i
CCc1nn(-c2ccccc2)c2c1-c1cc(OC)c(OC)cc1C1(N2)C(=O)Nc2ccccc21 (stereo not drawn)	i	i	31.1	i	i	i
Cc1cc(C)n(-c2nc3ccccc3nc2Nc2ccc3c(c2)OCO3)n1	i	i	i	i	i	i
CS(=O)(=O)c1ccc2nc(NC(=O)c3cccc(Cl)c3)sc2c1	nt	nt	i	nt	nt	nt
CCCSc1nc(C)c2cc(C)cc(C)c2n1	i	i	i	i	i	i
Cn1c(/C=C/c2ccc(Cl)cc2)nc2ccccc2c1=O	nt	nt	19.7	nt	nt	nt
COC(=O)Cc1c(C)c2ccc(OC(=O)c3ccco3)cc2oc1=O	i	i	i	i	i	102
COc1ccc(/C=N/Nc2ncnc3c2[nH]c2ccccc23)c(OC)c1OC	i	i	i	i	i	i
OC(CN1CCCC(C(F)(F)F)C1)c1ccccc1 (stereo not drawn)	nt	nt	i	nt	nt	nt
N=c1c(C(=O)NC2CCCC2)cc2c(=O)n3ccccc3nc2n1CCN1CCOCC1	77	i	99	99	i	i
O=c1[nH]nc(Cc2ccc([N+](=O)[O-])cc2)c2ccccc12	nt	nt	i	nt	nt	nt
CCc1ccc(NC(=O)c2sccc2-n2cccc2)cc1	i	i	i	i	i	i
COc1ccc(C2Nc3ccccc3NC3=C2C(=O)CC(C)(C)C3)cc1 (stereo not drawn)	nt	nt	i	nt	nt	nt
CCC(C(=O)Nc1cccc(C(=O)O)c1C)c1ccccc1 (stereo not drawn)	i	i	i	i	3.5	i
O=C(CN1C(=O)CSc2ccc(S(=O)(=O)N3CCOCC3)cc21)N1CCCCC1	nt	nt	62.1	nt	nt	nt
C=CCNC(=O)C1CC2Cn3c(nc4ccccc43)C2N1C (stereo not drawn)	i	i	i	i	nt	i
O=C(CN1C(=O)COc2ccc(S(=O)(=O)N3CCCCC3)cc21)NCc1ccc(F)cc1	nt	nt	51.1	nt	nt	nt
Cc1ccc(-c2nc3cnccn3c2Nc2c(C)cccc2C)o1	i	i	47	i	i	i
COc1cc(=O)[nH]c(SC(C)C(=O)Nc2ccc3ccccc3c2)n1 (stereo not drawn)	nt	nt	i	nt	nt	nt
